From ChEMBL document CHEMBL1122782, “Bulky amine analogues of ketoprofen: potent antiinflammatory agents” (J Med Chem, 1984)

Key:
[1] = tested on: Rattus norvegicus; test: Antiinflammatory efficacy is measured by the weight gain in rats during the 3 week adjuvant arthritis test at 0.011 mM/kg (3.94 mg); format: functional
How it was run: (§1)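 Rats were adjuvant-injected (M. butyricum in mineral oil, one hind paw) or given a mineral-oil placebo. They were dosed by gavage daily for 21 days from the injection day, with vehicle only for both control groups, then weighed at the end. Weight gain % = (treated − adjuvant control)/(negative control − adjuvant control) × 100.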

[2] = tested on: Rattus norvegicus; test: Antiinflammatory efficacy is measured by the percent inhibition of paw volume during the 3 week adjuvant arthritis test at 0.0014 mM/kg (0.50 mg); format: functional
How it was run: (§2)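 Male Sprague-Dawley rats (200–230 g) were used in groups of eight. Each received 0.1 mL of 0.6% M. butyricum in heavy mineral oil into the plantar tissue of one hind paw. Daily oral gavage in 1% gum tragacanth or corn oil-water emulsion began on the injection day and ran 21 days. Total hind paw volume was measured by mercury displacement, and inhibition was taken versus vehicle-treated adjuvant controls.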

[3] = tested on: Rattus norvegicus; test: Antiinflammatory efficacy is measured by the weight gain in rats during the 3 week adjuvant arthritis test at 0.008 mM/kg (2.86 mg); format: functional; how it was run: as §1
[4] = organism: Rattus norvegicus; test: Compound was evaluated for highest non-ulcerogenic dose (less than 50% ulcer incidence); format: functional; conditions: read-out: ED50
How it was run: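 Taken from the 21-day adjuvant arthritis test in male Sprague-Dawley rats dosed orally each day from the day of adjuvant injection. Small intestines and stomachs were examined for ulceration at the end. The value is the highest dose giving less than 50% ulcer incidence.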

[5] = tested on: Rattus norvegicus; test: Ulcerogenicity was measured in stomach during the 3 week adjuvant arthritis test.(animals with ulcers/animals in test) at 0.008 mM/kg (2.86 mg); format: functional
How it was run: (§3)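 Male Sprague-Dawley rats (200–230 g) were injected in the plantar tissue of one hind paw with 0.1 mL of 0.6% M. butyricum suspension in heavy mineral oil. Daily oral gavage began on the day of adjuvant injection and ran for the 21 days, with drug suspended in 1% gum tragacanth or a corn oil-water emulsion. At the end the rats were sacrificed and the small intestine and stomach were examined for ulcers. Results are given as animals with ulcers/animals tested.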

[6] = tested on: Rattus norvegicus; test: Ulcerogenicity was measured in stomach during the 3 week adjuvant arthritis test.(animals with ulcers/animals in test) at 0.0014 mM/kg (0.50 mg); format: functional; how it was run: as §3
[7] = tested on: Rattus norvegicus; test: Antiinflammatory efficacy is measured by the weight gain in rats during the 3 week adjuvant arthritis test at 0.0014 mM/kg (0.50 mg); format: functional; how it was run: as §1
[8] = tested on: Rattus norvegicus; test: Ulcerogenicity was measured in intestine during the 3 week adjuvant arthritis test.(animals with ulcers/animals in test) at 0.008 mM/kg (2.86 mg); format: functional; how it was run: as §3
[9] = tested on: Rattus norvegicus; test: Ulcerogenicity was measured in intestine during the 3 week adjuvant arthritis test.(animals with ulcers/animals in test) at 0.0014 mM/kg (0.50 mg); format: functional; how it was run: as §3
[10] = tested on: Rattus norvegicus; test: Potency relative to phenylbutazone at 0.0014 mM/kg; format: functional
[11] = tested on: Rattus norvegicus; test: The mean increase in paw volume was compared between drug treated groups and placebo to calculate the percent inhibition in rats at 0.02 mmol/kg by carrageenan Edema Assay; 30-39; format: functional
[12] = tested on: Rattus norvegicus; test: Ulcerogenicity was measured in stomach during the 3 week adjuvant arthritis test, no of animals with ulcers out of 8 animals tested at 0.08 mM/kg (24.7 mg) was reported; format: functional; how it was run: as §3
[13] = tested on: Rattus norvegicus; test: Antiinflammatory efficacy is measured by the weight gain in rats during the 3 week adjuvant arthritis test at 0.08 mM/kg(24.7 mg); format: functional; how it was run: as §1
[14] = tested on: Rattus norvegicus; test: Ulcerogenicity was measured in intestine during the 3 week adjuvant arthritis test, no of animals with ulcers out of 8 animals tested at 0.16 mM/kg (49.4 mg) was reported.; format: functional; how it was run: as §3
[15] = tested on: Rattus norvegicus; test: Ulcerogenicity was measured in stomach during the 3 week adjuvant arthritis test, no of animals with ulcers out of 8 animals tested at 0.16 mM/kg (49.4 mg) was reported.; format: functional; how it was run: as §3
[16] = tested on: Rattus norvegicus; test: The percent inhibition was calculated from the average differences in hind paw volume between the adjuvant injected controls and the adjuvant-injected medicated rats at 0.08 mmol/kg; 60-69; format: functional
[17] = tested on: Rattus norvegicus; test: Ulcerogenicity was measured in intestine during the 3 week adjuvant arthritis test, no of animals with ulcers out of 8 animals tested at 0.08 mM/kg (24.7 mg) was reported; format: functional
How it was run: (§4)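 In the 21-day adjuvant arthritis model, male Sprague-Dawley rats (200–230 g) received an M. butyricum mineral-oil suspension into one hind paw. They were dosed daily by gavage from the day of injection. At the end of the study the rats were killed, and the small intestines were examined for ulcers. Results are given as the number of ulcerated animals over the number tested.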

[18] = tested on: Rattus norvegicus; test: Potency relative to phenylbutazone at 0.08 mM/kg; format: functional
[19] = tested on: Rattus norvegicus; test: Antiinflammatory efficacy is measured by the percent inhibition of paw volume during the 3 week adjuvant arthritis test at 0.08 mM/kg(24.7 mg); format: functional; how it was run: as §2
[20] = tested on: Rattus norvegicus; test: The mean increase in paw volume was compared between drug treated groups and placebo to calculate the percent inhibition in rats at 0.08 mmol/kg by carrageenan Edema Assay; 0-19; format: functional
[21] = tested on: Rattus norvegicus; test: Ulcerogenicity was measured in stomach during the 3 week adjuvant arthritis test, no of animals with ulcers out of 8 animals tested at 0.02 mM/kg (8.76 mg) was reported; format: functional; how it was run: as §3
[22] = tested on: Rattus norvegicus; test: Antiinflammatory efficacy is measured by the weight gain in rats during the 3 week adjuvant arthritis test at 0.005 mM/kg (2.19 mg); format: functional; how it was run: as §1
[23] = tested on: Rattus norvegicus; test: Ulcerogenicity was measured in intestine during the 3 week adjuvant arthritis test, no of animals with ulcers out of animals tested at 0.08 mM/kg (35.0 mg) was reported; toxic; format: functional, organism-based; how it was run: as §3
[24] = tested on: Rattus norvegicus; test: Antiinflammatory efficacy is measured by the percent inhibition of paw volume during the 3 week adjuvant arthritis test at 0.02 mM/kg (8.76 mg); format: functional; how it was run: as §2
[25] = tested on: Rattus norvegicus; test: Potency relative to phenylbutazone at 0.005 mM/kg; format: functional
[26] = tested on: Rattus norvegicus; test: The mean increase in paw volume was compared between drug treated groups and placebo to calculate the percent inhibition in rats at 0.02 mmol/kg by carrageenan Edema Assay; 50-59; format: functional
[27] = tested on: Rattus norvegicus; test: Ulcerogenicity was measured in intestine during the 3 week adjuvant arthritis test, no of animals with ulcers out of 8 animals tested at 0.02 mM/kg (8.76 mg) was reported; format: functional; how it was run: as §4
[28] = tested on: Rattus norvegicus; test: Antiinflammatory efficacy is measured by the percent inhibition of paw volume during the 3 week adjuvant arthritis test at 0.005 mM/kg (2.19 mg); format: functional; how it was run: as §2
[29] = tested on: Rattus norvegicus; test: Antiinflammatory efficacy is measured by the weight gain in rats during the 3 week adjuvant arthritis test at 0.02 mM/kg (8.76 mg); format: functional; how it was run: as §1
[30] = tested on: Rattus norvegicus; test: Antiinflammatory efficacy is measured by the weight gain in rats during the 3 week adjuvant arthritis test at 0.02 mM/kg (7.28 mg); format: functional; how it was run: as §1
[31] = tested on: Rattus norvegicus; test: Ulcerogenicity was measured in intestine during the 3 week adjuvant arthritis test, no of animals with ulcers out of 8 animals tested at 0.08 mM/kg (29.1 mg) was reported; format: functional; how it was run: as §4
[32] = tested on: Rattus norvegicus; test: Ulcerogenicity was measured in intestine during the 3 week adjuvant arthritis test, no of animals with ulcers out of 7 animals tested at 0.32 mM/kg (116.4 mg) was reported; format: functional; how it was run: as §4
[33] = tested on: Rattus norvegicus; test: Antiinflammatory efficacy is measured by the weight gain in rats during the 3 week adjuvant arthritis test at 0.005 mM/kg (1.82 mg); format: functional; how it was run: as §1
[34] = tested on: Rattus norvegicus; test: Ulcerogenicity was measured in stomach during the 3 week adjuvant arthritis test, no of animals with ulcers out of 8 animals tested at 0.16 mM/kg (58.2 mg) was reported; format: functional; how it was run: as §3
[35] = tested on: Rattus norvegicus; test: Antiinflammatory efficacy is measured by the weight gain in rats during the 3 week adjuvant arthritis test at 0.08 mM/kg (29.1 mg); format: functional; how it was run: as §1
[36] = tested on: Rattus norvegicus; test: Antiinflammatory efficacy is measured by the weight gain in rats during the 3 week adjuvant arthritis test at 0.16 mM/kg (58.2 mg); format: functional; how it was run: as §1
[37] = target: prostaglandin synthetase (Bos taurus); test: Inhibitory concentration against prostaglandin synthetase from bull seminal vesicles
[38] = tested on: Rattus norvegicus; test: Antiinflammatory efficacy is measured by the percent inhibition of paw volume during the 3 week adjuvant arthritis test at 0.02 mM/kg (7.28 mg); format: functional; how it was run: as §2
[39] = tested on: Rattus norvegicus; test: Ulcerogenicity was measured in intestine during the 3 week adjuvant arthritis test.(animals with ulcers/animals in test) at 0.16 mM/kg (58.2 mg); 4/8; format: functional; how it was run: as §3
[40] = organism: Mus musculus; test: Effective Dose 50 is the amount of material required to elicit analgesic effect in 50% of an animal population
[41] = tested on: Rattus norvegicus; test: Ulcerogenicity was measured in stomach during the 3 week adjuvant arthritis test, no of animals with ulcers out of 7 animals tested at 0.32 mM/kg (116.4 mg) was reported; format: functional; how it was run: as §3
[42] = tested on: Rattus norvegicus; test: Antiinflammatory efficacy is measured by the percent inhibition of paw volume during the 3 week adjuvant arthritis test at 0.08 mM/kg (29.1 mg); format: functional; how it was run: as §2
[43] = tested on: Rattus norvegicus; test: Antiinflammatory efficacy is measured by the weight gain in rats during the 3 week adjuvant arthritis test at 0.32 mM/kg (116.4 mg); format: functional
How it was run: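 Male Sprague-Dawley rats (200–230 g), eight per group, received 0.1 mL of 0.6% M. butyricum in heavy mineral oil (negative controls: mineral oil) into one hind-paw plantar tissue. Daily gavage in 1% gum tragacanth or corn oil-water emulsion began on the injection day, for 21 days. Weight gain is expressed as (treated − adjuvant control)/(negative control − adjuvant control) × 100.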

[44] = organism: Rattus norvegicus; test: Effective Dose 50 is the amount of material required to elicit inflammatory effect in 50% of an animal population; format: functional
How it was run: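 In the 21-day adjuvant arthritis test in male Sprague-Dawley rats, daily gavage started on the day of M. butyricum injection. At the end, total hind paw volume was measured by mercury displacement. ED50 is the dose giving 50% inhibition of total hind paw volume change.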

[45] = tested on: Rattus norvegicus; test: Ulcerogenicity was measured in stomach during the 3 week adjuvant arthritis test, no of animals with ulcers out of 8 animals tested at 0.08 mM/kg (29.1 mg) was reported; format: functional; how it was run: as §3
[46] = tested on: Rattus norvegicus; test: Antiinflammatory efficacy is measured by the percent inhibition of paw volume during the 3 week adjuvant arthritis test at 0.005 mM/kg (1.82 mg); format: functional; how it was run: as §2

Molecule `COc1ccc2c(c1)c(CC(=O)O)c(C)n2C(=O)c1ccc(Cl)cc1` [INDOMETHACIN] has a Weight gain [1] of 38%, an Inhibition [2] of 63% and a Weight gain [3] of 48%. It also gave a highest non-ulcerogenic dose [4] of 0.4 µmol/kg, a Ulcerogenic index [5] of 5 and a Ulcerogenic index [6] of 6. For the same molecule, the Weight gain [7] was 14%, the Ulcerogenic index [8] was 17 and the Ulcerogenic index [9] was 3. It also gave a Potency [10] of 20%.
In the case of `CC(CN1CCOCC1)c1cccc(C(=O)c2ccccc2)c1` (stereo not given), the inhibition in vivo at 20 µmol/kg ([11]; Rattus norvegicus) was 30%, the Ulcerogenic index [12] was 0 and the Weight gain [13] was 66%. For the same molecule, the Ulcerogenic index [14] was 3, the Ulcerogenic index [15] was 1 and the inhibition in vivo at 80 µmol/kg ([16]; Rattus norvegicus) was 80%. The Ulcerogenic index [17] was 1, the highest non-ulcerogenic dose [4] was 8 µmol/kg and the Relative potency [18] was 8.6%. The Inhibition [19] was 82%.
In the case of `CC(CN1CCCC1CC1CCCCC1)c1cccc(C(O)c2ccccc2)c1` (stereo not given), the inhibition in vivo at 80 µmol/kg [20] was 0%.
With `CC(CN1CCCCC1CC1CCCCC1)c1cccc(C(=O)c2ccc(Cl)cc2)c1` (stereo not given) the Ulcerogenic index [21] was 0, the Weight gain [22] was 34% and the Ulcerogenic index [23] was “Toxic”. It also gave a highest non-ulcerogenic dose [4] of 3 µmol/kg, an Inhibition [24] of 90% and a Relative potency [25] of 11.9%. It also gave an inhibition in vivo at 20 µmol/kg [26] of 50%, a Ulcerogenic index [27] of 0 and an Inhibition [28] of 62%. It also gave a Weight gain [29] of 89%.
`CC(CN1CCOCC1)c1cccc(C(=O)c2ccccc2)c1.Cl` (stereo not given) was tested, and the Weight gain [30] was 10%, the Ulcerogenic index [31] was 5 and the Inhibition [11] was 30%. It also gave a Ulcerogenic index [32] of 7, a Weight gain [33] of 2% and a Ulcerogenic index [34] of 2. The Weight gain [35] was 43%, the Weight gain [36] was 70% and the IC50 [37] was 10 µM. For the same molecule, the Inhibition [16] was 60%, the Inhibition [38] was 72% and the Ulcerogenic index [39] was 4. For the same molecule, the ED50 [40] was 8.4 mg/kg, the Ulcerogenic index [41] was 1 and the Inhibition [42] was 89%. For the same molecule, the Weight gain [43] was 46%, the ED50 [44] was 5 µmol/kg and the Ulcerogenic index [45] was 0. The Inhibition [46] was 49%.
